Results on 17 molecules are retold here after ChEMBL document CHEMBL1157609, “Discovery of vaniprevir (MK-7009), a macrocyclic hepatitis C virus NS3/4a protease inhibitor” (J Med Chem, 2010).

Structures are written as SMILES.

For data set [1], the system named is Hepatitis C virus. Description: Antiviral activity against HCV Con1 infected in human HuH7 cells assessed as inhibition of viral replication after 24 hrs by replicon assay in presence of 10% fetal bovine serum. The following applies: Con1, Huh-7, 24 h. Type of data set: functional, organism-based, Hepacivirus hominis. An outline of the steps: (§1)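 Huh-7 cells stably carrying a bicistronic replicon (1b con1 or 2a JFH) seeded at 20000 cells/well and held 24 h at 37 °C/5% CO2 in DMEM with 10% FBS or 50% NHS. Compound added in DMSO (1% final) for a further 24 h. Cells fixed and permeabilized. Replicon RNA quantified by in situ hybridization of a radiolabeled neomycin-resistance probe (50 °C, 18 h), followed by RNase A treatment.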

The nature of data set [2]: Drug level in Sprague-Dawley rat liver at 5 mg/kg, po after 4 hrs by LC/MS analysis. Format: ADME, organism-based. Further details: dose 5 mg/kg, route oral. To be noted: read-out: Drug uptake. An outline of the steps: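 Rats given a single oral dose as a PEG400 solution (2.0 mL/kg). Liver collected at the terminal time point and homogenized in buffer. Drug extracted liquid-liquid and quantified by LC/MS against standards and QCs.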

Data set [3] in a line: Inhibition of HCV1b BK full length NS3/4A protease expressed in Escherichia coli after 1 hr by time-resolved fluorescence assay. Further details: species or system Hepatitis C virus (isolate BK). An outline of the steps:
(§2)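 Full-length NS3/4A (1b BK or 2a JFH) purified from E. coli. TRF peptide substrate added at 100 nM final. Reaction run 1 h at RT, then quenched with 500 mM MES pH 5.5. Read at ex 340/em 615 nm with 400 μs delay. Ki from a four-parameter fit.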

Data set [4] deals with Hepatitis C virus. Description: Antiviral activity against HCV Con1 infected in human HuH7 cells assessed as inhibition of viral replication after 24 hrs by replicon assay in presence of 50% normal human serum. Format: functional, organism-based, Hepacivirus hominis. The following applies: Con1, Huh-7, 24 h. An outline of the steps: as §1
Data set [5] can be described thus: Inhibition of HCV JFH-1 full length NS3/4A protease expressed in Escherichia coli after 1 hr by time-resolved fluorescence assay. Further details: species or system Hepatitis C virus JFH-1. An outline of the steps:
as §2

Data set [6] concerns Hepatitis C virus. Description: Antiviral activity against HCV JFH-1 infected in human HuH7 cells assessed as inhibition of viral replication after 24 hrs by replicon assay in presence of 10% fetal bovine serum. Format: functional, organism-based, Hepacivirus hominis. To be noted: JFH-1, Huh-7, 24 h. An outline of the steps:
as §1

A short description of data set [7]: Drug level in Sprague-Dawley rat liver at 5 mg/kg, po after 24 hrs by LC/MS analysis. Type of data set: ADME, organism-based. The arrangement: dose 5 mg/kg, route oral. To be noted: read-out: Drug uptake. An outline of the steps:
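Single oral dose given as a PEG400 solution (2.0 mL/kg). Liver was collected at the terminal time point, homogenized in buffer, and processed by liquid-liquid extraction. Drug was quantified by LC/MS against standards and QCs.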

The nature of data set [8]: Drug level in monkey liver at 5 mg/kg, po after 2 hrs by LC/MS analysis. Format: ADME, organism-based, Macaca mulatta. The arrangement: dose 5 mg/kg, route oral. The following applies: rhesus monkey, read-out: Drug uptake.
Data set [9] in a line: Drug level in Beagle dog liver at 5 mg/kg, po after 2 hrs by LC/MS analysis. Format: ADME, organism-based, Canis lupus familiaris. Further details: dose 5 mg/kg, route oral. The following applies: read-out: Drug uptake.
Data set [10] is described as follows: AUC in Beagle dog at 5 mg/kg, po by LC/MS analysis. Type of data set: ADME, organism-based, Canis lupus familiaris. Further details: dose 5 mg/kg, route oral. The following applies: plasma.
The nature of data set [11]: AUC in monkey at 5 mg/kg, po by LC/MS analysis. Format: ADME, organism-based, Macaca mulatta. Further details: dose 5 mg/kg, route oral. The following applies: rhesus monkey, plasma.
The nature of data set [12]: Drug level in Beagle dog liver at 5 mg/kg, po after 24 hrs by LC/MS analysis. Type of data set: ADME, organism-based, Canis lupus familiaris. Further details: dose 5 mg/kg, route oral. To be noted: read-out: Drug uptake.
Data set [13] is described as follows: AUC in chimpanzee at 10 mg/kg, po by LC/MS analysis. The arrangement: dose 10 mg/kg, route oral. To be noted: plasma. Format: ADME, organism-based, Pan troglodytes. An outline of the steps: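 Two chimpanzees dosed orally by voluntary ingestion in a chocolate milk vehicle (0.67 mL/kg). Blood sampled at multiple times up to 24 h. Plasma analysed by liquid-liquid extraction and LC/MS against standards and QCs. Pharmacokinetic parameters calculated from the concentration data.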

In general, IC50 refers to the point on the concentration scale where inhibition reaches its midpoint. A word on the Ki: it is the dissociation constant of the complex between target and ligand, obtained from inhibition or displacement. Regarding `C=C[C@@H]1C[C@]1(NC(=O)[C@@H]1C[C@@H]2CN1C(=O)[C@H](C(C)C)NC(=O)OCCC/C=C/c1cccc3c1CN(C3)C(=O)O2)C(=O)NS(=O)(=O)C1CC1`, the figures for the IC50 in the data set on Hepatitis C virus [1] and with Hepatitis C virus [4] were 12 nM and 28 nM, respectively. In addition, in data set [2], the concentration at 4 h is 440 nM. Moreover, the Ki in data set [3] was 0.04 nM.

On to `CC[C@@H]1C[C@]1(NC(=O)[C@@H]1C[C@@H]2CN1C(=O)[C@H](C(C)(C)C)NC(=O)OCCCCCc1cccc3c1CN(C3)C(=O)O2)C(=O)NS(=O)(=O)C1CC1`, for which the IC50 is 10 nM with Hepatitis C virus [1], 35 nM in the data set on Hepatitis C virus [4] and 140 nM in the data set with Hepatitis C virus [6]. Moreover, the concentration at 4 h in data set [2] stood at 10700 nM. For the same molecule, the results for the Ki in data set [5] and in data set [3] were 4 nM and 0.18 nM, respectively.

Regarding `C=C[C@@H]1C[C@]1(NC(=O)[C@@H]1C[C@@H]2CN1C(=O)[C@H](C1(C)CCCCC1)NC(=O)OCCC/C=C/c1cccc3c1CN(C3)C(=O)O2)C(=O)NS(=O)(=O)C1CC1`, the figures for the IC50 in the data set on Hepatitis C virus [1] and with Hepatitis C virus [4] were 4 nM and 38 nM, respectively. Further, in [2], the concentration at 4 h stood at 1600 nM. This molecule also showed a Ki in [3] of 0.06 nM.

`C=C[C@@H]1C[C@]1(NC(=O)[C@@H]1C[C@@H]2CN1C(=O)[C@H](C(C)(C)C)NC(=O)OCCCCC/C=C/c1cccc3c1CN(C3)C(=O)O2)C(=O)NS(=O)(=O)C1CC1`: the IC50 came to 3 nM in the data set with Hepatitis C virus [1] and 23 nM with Hepatitis C virus [4]. The concentration at 4 h in [2] amounted to 140 nM. The Ki in data set [3] was below 0.02 nM.

For the molecule `C=C[C@@H]1C[C@]1(NC(=O)[C@@H]1C[C@@H]2CN1C(=O)[C@H](C(C)(C)C)NC(=O)OCCC/C=C/c1cccc3c1CCN(C3)C(=O)O2)C(=O)NS(=O)(=O)C1CC1`, the IC50 in the data set on Hepatitis C virus [1] was 730 nM; in the data set on Hepatitis C virus [4] it was 2900 nM. Moreover, affinity in data set [3] was put at a Ki of 8.3 nM.

In the case of `C=C[C@@H]1C[C@]1(NC(=O)[C@@H]1C[C@@H]2CN1C(=O)[C@H](C(C)(C)C)NC(=O)OCC/C=C/c1cccc3c1CN(C3)C(=O)O2)C(=O)NS(=O)(=O)C1CC1`, the results for the IC50 in the data set on Hepatitis C virus [1] and in the data set on Hepatitis C virus [4] were 16 nM and 390 nM, respectively. For the same molecule, in data set [3], the Ki turned out to be 0.1 nM.

In the case of `C=C[C@@H]1C[C@]1(NC(=O)[C@@H]1C[C@@H]2CN1C(=O)[C@H](C(C)(C)C)NC(=O)OCCC/C=C/c1cccc(c1)CN(C)C(=O)O2)C(=O)NS(=O)(=O)C1CC1`, the IC50 worked out at 28 nM in the data set with Hepatitis C virus [1] and 42 nM with Hepatitis C virus [4]. Moreover, the concentration at 4 h in data set [2] amounted to 450 nM. In data set [3], this molecule displayed a Ki of 0.14 nM.

Regarding `C=C[C@@H]1C[C@]1(NC(=O)[C@@H]1C[C@@H]2CN1C(=O)[C@H](C(C)(C)C)NC(=O)OCCC/C=C/c1ccccc1CN(C)C(=O)O2)C(=O)NS(=O)(=O)C1CC1`, the half-maximal inhibitory concentration (IC50) came to 98 nM in the data set with Hepatitis C virus [1] and 610 nM in the data set with Hepatitis C virus [4]. This molecule also had a Ki in data set [3] of 1.6 nM.

Take `C=C[C@@H]1C[C@]1(NC(=O)[C@@H]1C[C@@H]2CN1C(=O)[C@H](C(C)(C)C)NC(=O)OCCC/C=C/c1cccc3c1CN(C3)C(=O)O2)C(=O)NS(=O)(=O)C1CC1`: the IC50 came to 7 nM with Hepatitis C virus [1], 32 nM in the data set on Hepatitis C virus [4] and 150 nM in the data set with Hepatitis C virus [6]. Also, the concentration at 4 h in data set [2] was 910 nM. In addition, the Ki in [5] came out at 2.6 nM; in [3] it was 0.05 nM.

Consider `C=C[C@@H]1C[C@]1(NC(=O)[C@@H]1C[C@@H]2CN1C(=O)[C@H](C(C)(C)C)NC(=O)OCCC/C=C/c1cccc3c1CN(CC3)C(=O)O2)C(=O)NS(=O)(=O)C1CC1`, for which the IC50 in the data set with Hepatitis C virus [1] turned out to be 26 nM; with Hepatitis C virus [4], 140 nM. For the same molecule, the concentration at 4 h in data set [2] came to 3500 nM. Further, in [3], the Ki was found to be 0.15 nM.

Turning to `C=C[C@@H]1C[C@]1(NC(=O)[C@@H]1C[C@@H]2CN1C(=O)[C@H](C1CCCCC1)NC(=O)OCCC/C=C/c1cccc3c1CN(C3)C(=O)O2)C(=O)NS(=O)(=O)C1CC1`, the IC50 in the data set with Hepatitis C virus [1] amounted to 3 nM; in the data set on Hepatitis C virus [4] it was 24 nM. For the same molecule, the concentration at 4 h in data set [2] came to 2800 nM. The Ki in data set [3] is 0.02 nM.

Regarding `C=C[C@@H]1C[C@]1(NC(=O)[C@@H]1C[C@@H]2CN1C(=O)[C@H](CCCC)NC(=O)OCCC/C=C/c1cccc3c1CN(C3)C(=O)O2)C(=O)NS(=O)(=O)C1CC1`, the concentration for half-maximal inhibition (IC50) in the data set on Hepatitis C virus [1] came out at 6 nM; in the data set with Hepatitis C virus [4] it was 26 nM. Further, in data set [2], the concentration at 4 h stood at 460 nM. In data set [3], the Ki stood at 0.05 nM.

Take `C=C[C@@H]1C[C@]1(NC(=O)[C@@H]1C[C@@H]2CN1C(=O)[C@H](C1CCCC1)NC(=O)OCCC/C=C/c1cccc3c1CN(C3)C(=O)O2)C(=O)NS(=O)(=O)C1CC1`: the figures for the IC50 in the data set with Hepatitis C virus [1] and in the data set with Hepatitis C virus [4] were 4 nM and 23 nM, respectively. The Ki in data set [3] is 0.04 nM.

Regarding `C=C[C@@H]1C[C@]1(NC(=O)[C@@H]1C[C@@H]2CN1C(=O)[C@H](C(C)(C)C)NC(=O)OCCCC/C=C/c1cccc3c1CN(C3)C(=O)O2)C(=O)NS(=O)(=O)C1CC1`, the IC50 in the data set with Hepatitis C virus [1] was determined as 5 nM; in the data set on Hepatitis C virus [4] it was 19 nM. Further, in data set [2], the concentration at 4 h worked out at 230 nM. In addition, the Ki in data set [3] was found to be 0.03 nM.

Regarding `C=C[C@@H]1C[C@]1(NC(=O)[C@@H]1C[C@@H]2CN1C(=O)[C@H](C(C)(C)C)NC(=O)OCCCCCc1cccc3c1CN(C3)C(=O)O2)C(=O)NS(=O)(=O)C1CC1`, the results for the IC50 with Hepatitis C virus [1], with Hepatitis C virus [4] and in the data set with Hepatitis C virus [6] were 7 nM, 27 nM and 66 nM, respectively. The concentration at 4 h in data set [2] is 520 nM. The Ki amounted to 0.9 nM in data set [5] and 0.04 nM in [3].

For `CC[C@@H]1C[C@]1(NC(=O)[C@@H]1C[C@@H]2CN1C(=O)[C@H](C(C)(C)C)NC(=O)OCCC/C=C/c1cccc3c1CN(C3)C(=O)O2)C(=O)NS(=O)(=O)C1CC1`, the IC50 with Hepatitis C virus [1] was found to be 29 nM; in the data set with Hepatitis C virus [4] it was 110 nM; in the data set on Hepatitis C virus [6] it was 720 nM. The concentration at 4 h in [2] stood at 3800 nM. The Ki in [5] worked out at 19 nM; in [3], 0.45 nM.

Broadly, the AUC is the area under the concentration-time curve, a measure of exposure. With `CC[C@@H]1C[C@]1(NC(=O)[C@@H]1C[C@@H]2CN1C(=O)[C@H](C(C)(C)C)NC(=O)OCC(C)(C)CCCCc1cccc3c1CN(C3)C(=O)O2)C(=O)NS(=O)(=O)C1CC1` [VANIPREVIR], the concentration at 24 h was 400 nM in data set [7] and 500 nM in data set [12]. Moreover, the IC50 in the data set with Hepatitis C virus [1] amounted to 3 nM; in the data set on Hepatitis C virus [4], 19 nM; with Hepatitis C virus [6], 9 nM. For the same molecule, the concentration at 4 h in [2] was found to be 9900 nM. For the same molecule, the Ki in data set [5] was 0.9 nM; in data set [3] it was 0.05 nM. Moreover, the concentration at 2 h was 3000 nM in data set [8] and 34000 nM in [9]. Further, the results for the AUC in data set [10], in [11] and in [13] were 1.2 µM·h, 0.05 µM·h and 5.2 µM·h, respectively.
